Data taken from ChEMBL document CHEMBL1132373, “Synthesis, opioid receptor binding, and biological activities of naltrexone-derived pyrido- and pyrimidomorphinans” (J Med Chem, 1999).

Assays:
[1] = target: Opioid receptors; mu & delta (Rattus norvegicus) (UniProt P33533+P33535); test: Selectivity ratio of binding affinity towards mu to delta receptors of rat brain membranes; assay type: cell membranes; details: Membrane
Mus musculus = organism: Mus musculus; test: Inhibition of contraction (agonistic activity) of mouse vas deferens (MVD) at 1 uM concentration.; assay type: functional
Mu-type opioid receptor = Mu-type opioid receptor (Rattus norvegicus, UniProt P33535); test: Binding affinity for Opioid receptor mu 1 was determined by inhibition of binding of [3H]DAMGO (1.4-3 nM) to rat brain membranes; assay type: cell membranes, Membrane
How it was run: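 Rat brain membranes prepared daily, washed twice at 30000g. Labelled with [3H]DAMGO (1-3 nM), 2 h at 25 °C in 50 mM Tris-HCl pH 7.4 plus protease inhibitor cocktail. Nonspecific binding with 20 µM levallorphan. Test drug at 8-10 concentrations, run twice; Ki from IC50 via Ki = IC50/(1+[L]/Kd).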

Cavia porcellus [2] = organism: Cavia porcellus; test: Selectivity ratio of binding affinity towards kappa of guinea pig brain membrane to delta receptors of rat brain membranes; assay type: cell membranes
[3] = target: Delta-type opioid receptor (Mus musculus) (UniProt P32300); test: Antagonist potency against delta opioid receptor in mouse vas deferens (MVD) using DPDPE; assay type: functional, tissue-based
How it was run: (§1)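 Vas deferens from male ICR mice (25-40 g) in 37 °C oxygenated magnesium-free Krebs, 0.5 g tension, field-stimulated 0.1 Hz, 2-ms pulses. Compound 1 µM for 30 min, washout 30 min, cumulative DPDPE curve repeated. Ke = [antagonist]/(IC50 ratio - 1); IC50 from 2-4 tissues, n ≥ 3, nonlinear least squares.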

[4] = target: Delta-type opioid receptor (Rattus norvegicus, UniProt P33533); test: Binding affinity for Opioid receptor delta 1 was determined by inhibition of binding of [3H]DADLE (1.3-2.0 nM) to rat brain membranes; assay type: cell membranes, Membrane
How it was run: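 Rat brain membranes prepared daily (homogenised in ice-cold 10 mM Tris-HCl pH 7.0, centrifuged twice at 30000g). [3H]DADLE (2 nM) incubated 2 h at 25 °C in 50 mM Tris-HCl pH 7.4 with 100 mM choline chloride, 3 mM MnCl2, 100 nM DAMGO blocking mu sites, protease inhibitors. Nonspecific: 20 µM levallorphan. 8-10 drug concentrations, duplicate; Ki = IC50/(1+[L]/Kd).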

[5] = target: Kappa-type opioid receptor (Cavia porcellus, UniProt P41144); test: Binding affinity for Opioid receptor kappa 1 was determined by inhibition of binding of [3H]U-69593 (1.2-2.2 nM) to guinea pig brain membranes; set-up: species or system Membrane
How it was run: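 Guinea pig brain membranes prepared daily, washed twice at 30000g. [3H]U69,593 (2 nM) incubated 2 h at 25 °C in 50 mM Tris-HCl pH 7.4 with 1 µg/mL captopril and protease inhibitors. Nonspecific binding with 1 µM U69,593. 8-10 drug concentrations, twice; Ki = IC50/(1+[L]/Kd).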

[6] = target: Delta-type opioid receptor (Mus musculus) (UniProt P32300); test: (§2) Antagonist potency measured as Ke = [antagonist]/(IC50 ratio-1) against delta opioid receptor from mouse vas deferens (MVD) using DPDPE; assay type: functional; how it was run: as §1
Cavia porcellus [7] = organism: Cavia porcellus; test: Selectivity ratio of binding affinity towards mu of […] preparations; assay type: tissue-based
[8] = target: Mu-type opioid receptor (Cavia porcellus) (UniProt P97266); test: Opioid antagonist potency against […] mu-opioid receptor from guinea pig ileum(GPI).; assay type: functional, tissue-based
How it was run: (§3)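 Longitudinal muscle-myenteric plexus strips from male Hartley guinea pigs (250-500 g), 37 °C oxygenated Krebs, 1 g tension, 0.1 Hz, 0.4 ms pulses. Preincubated 30 min with 1 µM compound, washed 30 min, cumulative PL-017 curve repeated. Ke = [antagonist]/(IC50 ratio - 1); IC50 from 2-4 tissues.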

[9] = target: Mu-type opioid receptor (Cavia porcellus) (UniProt P97266); test: Antagonist potency against mu opioid receptor in guinea pig ileum (GPI) using […]; assay type: functional, tissue-based; how it was run: as §3
Cavia porcellus [10] = organism: Cavia porcellus; test: Inhibition of contraction (agonistic activity) of guinea pig ileum(GPI) at 1 uM concentration.; assay type: functional
How it was run: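 Guinea pig ileum longitudinal muscle strips, 37 °C oxygenated Krebs, 1 g tension, 0.1 Hz, 0.4 ms pulses, supramaximal voltage.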

[11] = target: Delta-type opioid receptor (Mus musculus, UniProt P32300); test: as §2; assay type: functional; how it was run: as §1
[12] = target: Delta-type opioid receptor (Mus musculus) (UniProt P32300)

Chain of Mu-type opioid receptor (Cavia porcellus) (P97266 whole entry): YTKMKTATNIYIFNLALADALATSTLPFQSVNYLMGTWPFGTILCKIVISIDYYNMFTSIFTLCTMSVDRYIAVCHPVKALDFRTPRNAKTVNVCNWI
Chain of Delta-type opioid receptor (Rattus norvegicus, UniProt P33533) (P33533 whole entry): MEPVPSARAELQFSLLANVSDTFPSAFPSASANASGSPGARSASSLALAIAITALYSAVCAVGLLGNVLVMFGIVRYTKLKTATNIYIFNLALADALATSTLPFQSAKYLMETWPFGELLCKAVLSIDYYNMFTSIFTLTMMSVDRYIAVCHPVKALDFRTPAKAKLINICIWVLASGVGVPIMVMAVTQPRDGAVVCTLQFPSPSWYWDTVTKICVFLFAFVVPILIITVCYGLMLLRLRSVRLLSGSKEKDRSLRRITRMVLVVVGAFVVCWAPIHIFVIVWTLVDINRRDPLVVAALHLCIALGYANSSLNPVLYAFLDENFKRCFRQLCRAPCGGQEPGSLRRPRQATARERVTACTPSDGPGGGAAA
Chain of Opioid receptors; mu & delta (Rattus norvegicus) (P33533 whole entry, looked up): as the sequence (P33533 whole entry) above
Chain of Opioid receptors; mu & delta (Rattus norvegicus) (P33535 whole entry, looked up): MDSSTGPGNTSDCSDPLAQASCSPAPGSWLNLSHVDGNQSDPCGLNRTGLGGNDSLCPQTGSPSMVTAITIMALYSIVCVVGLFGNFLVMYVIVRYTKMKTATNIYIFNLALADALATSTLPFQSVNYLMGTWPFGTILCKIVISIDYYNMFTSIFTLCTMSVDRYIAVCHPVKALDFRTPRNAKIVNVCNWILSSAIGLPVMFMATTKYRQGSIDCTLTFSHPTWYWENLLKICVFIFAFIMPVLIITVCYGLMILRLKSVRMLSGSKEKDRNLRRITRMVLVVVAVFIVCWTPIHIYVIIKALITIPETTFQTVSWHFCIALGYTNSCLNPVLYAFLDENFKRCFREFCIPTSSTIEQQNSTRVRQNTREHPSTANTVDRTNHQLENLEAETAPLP
Chain of Mu-type opioid receptor (P33535 whole entry): as the sequence (P33535 whole entry, looked up) above
Chain of Kappa-type opioid receptor (P41144 whole entry): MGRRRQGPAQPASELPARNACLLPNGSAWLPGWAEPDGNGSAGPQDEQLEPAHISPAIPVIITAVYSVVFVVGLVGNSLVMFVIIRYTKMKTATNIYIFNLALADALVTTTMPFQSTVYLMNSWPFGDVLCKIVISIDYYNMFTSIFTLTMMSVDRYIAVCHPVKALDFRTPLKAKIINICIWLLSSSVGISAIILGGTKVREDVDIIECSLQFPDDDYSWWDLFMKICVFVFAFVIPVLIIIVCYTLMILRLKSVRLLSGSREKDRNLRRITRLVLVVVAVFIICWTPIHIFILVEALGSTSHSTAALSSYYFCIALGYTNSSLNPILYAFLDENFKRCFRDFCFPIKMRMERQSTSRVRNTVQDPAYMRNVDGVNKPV
Chain of Delta-type opioid receptor (Mus musculus) (P32300 whole entry): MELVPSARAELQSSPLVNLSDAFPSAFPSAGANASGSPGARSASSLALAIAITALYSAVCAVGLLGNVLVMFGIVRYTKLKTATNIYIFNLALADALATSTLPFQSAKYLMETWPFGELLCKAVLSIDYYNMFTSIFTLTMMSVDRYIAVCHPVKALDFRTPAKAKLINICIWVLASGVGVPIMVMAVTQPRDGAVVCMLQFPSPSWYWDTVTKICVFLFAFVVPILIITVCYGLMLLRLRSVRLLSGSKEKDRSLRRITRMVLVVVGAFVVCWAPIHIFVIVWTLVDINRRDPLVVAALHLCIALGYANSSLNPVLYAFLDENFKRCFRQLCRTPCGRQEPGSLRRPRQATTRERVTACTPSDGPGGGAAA
Chain of Delta-type opioid receptor (Mus musculus, UniProt P32300) (P32300 whole entry): as above

| SMILES | Selectivity ratio [1] | IC50 (Mus musculus; Mus musculus) [µM] | Ki (Mu-type opioid receptor) [µM] | Selectivity ratio (Cavia porcellus [2]) | IC50 ratio [3] | Ki [4] [µM] | Ki [5] [µM] | Ke [6] [nM] | Selectivity ratio (Cavia porcellus [7]) | Ke [8] [nM] | IC50 ratio [9] | Percent inhibition of contraction at 1 uM (Mus musculus) [%] | IC50 (Cavia porcellus [10]; Cavia porcellus, Ileum) [µM] | Ki [11] [µM] | Percent inhibition of contraction at 1 uM (Cavia porcellus [10]) [%] | inhibition at 1 µM (Mus musculus) [%] | Ke [12] [nM] | inhibition at 1 µM (Cavia porcellus [10]) [%] | IC50 (Mus musculus) [%] | IC50 (Cavia porcellus [10]) [%] |
| --- | --- | --- | --- | --- | --- | --- | --- | --- | --- | --- | --- | --- | --- | --- | --- | --- | --- | --- | --- | --- |
| Cc1ncc2c(n1)[C@@H]1Oc3c(O)ccc4c3[C@@]13CCN(CC1CC1)[C@H](C4)[C@]3(O)C2 | 0.3 | 0.003 | 0.006 | 1.1 | 7.6 | 0.0227 | 0.025 | 150 | – | – | – | – | – | – | – | – | – | – | – | – |
| Oc1ccc2c3c1O[C@H]1c4nc(-c5ccccc5)ccc4C[C@@]4(O)[C@@H](C2)N(CC2CC2)CC[C@]314 | 6.3 | – | 0.011 | 10 | 41.1 | 0.00176 | 0.0184 | 25 | 3.5 | 88 | 12.4 | – | – | – | – | – | – | – | – | – |
| Oc1ccc2c3c1O[C@H]1c4ncc(-c5ccc(Cl)cc5)cc4C[C@@]4(O)[C@@H](C2)N(CC2CC2)CC[C@]314 | – | – | – | – | – | – | – | – | – | – | – | 21 | 0.163 | – | – | – | – | – | – | – |
| Oc1ccc2c3c1O[C@H]1c4ncc(-c5ccccc5)cc4C[C@@]4(O)[C@@H](C2)N(CC2CC2)CC[C@]314 | 16 | – | 0.0135 | 20 | 249 | 0.00087 | 0.0176 | – | 12 | – | 24.6 | 4.7 | – | 0.0034 | – | – | – | – | – | – |
| Oc1ccc2c3c1O[C@H]1c4nc(-c5ccccc5)nc(-c5ccccc5)c4C[C@@]4(O)[C@@H](C2)N(CC2CC2)CC[C@]314 | 3.4 | – | 1.17 | 7.4 | 7.63 | 0.344 | 2.54 | 150 | 3.7 | 560 | 2.8 | – | – | – | – | – | – | – | – | – |
| Oc1ccc2c3c1O[C@H]1c4nc5ccccc5c(-c5ccccc5)c4C[C@@]4(O)[C@@H](C2)N(CC2CC2)CC[C@]314 | 4.2 | – | 0.308 | 3.7 | – | 0.073 | 0.272 | – | – | – | – | – | – | – | – | – | – | – | – | – |
| Cc1nc(-c2ccccc2)c2c(n1)C1Oc3c(O)ccc4c3[C@@]13CCN(CC1CC1)[C@H](C4)[C@]3(O)C2 (some centres undefined) | 0.8 | – | 0.254 | 1.7 | – | 0.325 | 0.565 | – | – | – | – | – | – | – | – | – | – | – | – | – |
| Oc1ccc2c3c1O[C@H]1c4nc(-c5ccccc5)cc(-c5ccccc5)c4C[C@@]4(O)[C@@H](C2)N(CC2CC2)CC[C@]314 | 7.6 | – | 0.652 | 25 | 21.2 | 0.086 | 2.12 | 49 | – | – | – | – | – | – | – | – | – | – | – | – |
| Oc1ccc2c3c1OC1c4nccc(-c5ccccc5)c4C[C@@]4(O)[C@@H](C2)N(CC2CC2)CC[C@]314 (some centres undefined) | 2.6 | – | 0.191 | 3.6 | 20.5 | 0.073 | 0.264 | 51 | 3.7 | 190 | 6.21 | 31 | – | – | 14.8 | – | – | – | – | – |
| Cc1cc(-c2ccccc2)c2c(n1)C1Oc3c(O)ccc4c3[C@@]13CCN(CC1CC1)[C@H](C4)[C@]3(O)C2 (some centres undefined) | 1.2 | 0.0012 | 0.154 | 5.4 | – | 0.125 | 0.677 | – | – | – | – | – | 0.0054 | – | – | – | – | – | – | – |
| Oc1ccc2c3c1O[C@H]1c4[nH]c5ccccc5c4C[C@@]4(O)[C@@H](C2)N(CC2CC2)CC[C@]314 [NALTRINDOLE] | – | – | – | – | – | – | – | – | – | 43 | – | 16 | – | – | 18 | – | – | – | – | – |
| Oc1ccc2c3c1O[C@H]1c4nc(-c5ccccc5)ncc4C[C@@]4(O)[C@@H](C2)N(CC2CC2)CC[C@]314 | 1.4 | – | 0.022 | 0.7 | 14.3 | 0.016 | 0.011 | 75 | 0.4 | 30 | 34.1 | – | 0.004 | – | – | – | – | – | – | – |
| Oc1ccc2c3c1O[C@H]1c4ncccc4C[C@@]4(O)[C@@H](C2)N(CC2CC2)CC[C@]314 | 1.9 | – | 0.0015 | 11 | – | 0.00078 | 0.0088 | – | 4.4 | – | 7.08 | – | – | – | – | 0 | 37 | 0 | – | – |
| Oc1ccc2c3c1O[C@H]1c4nc(Cc5ccccc5)nc(-c5ccccc5)c4C[C@@]4(O)[C@@H](C2)N(CC2CC2)CC[C@]314 | 2.3 | – | 0.233 | 13 | 4.8 | 0.1 | 1.27 | 260 | 0.17 | 44 | 23.8 | – | – | – | – | – | – | – | 11.7 | 14 |
| Oc1ccc2c3c1O[C@H]1c4ncnc(-c5ccccc5)c4C[C@@]4(O)[C@@H](C2)N(CC2CC2)CC[C@]314 | 1.5 | – | 0.348 | 0.9 | 4.3 | 0.23 | 0.216 | 300 | 0.7 | 204 | 5.9 | 15.4 | – | – | 17 | – | – | – | – | – |
| Oc1ccc2c3c1O[C@H]1c4ncncc4C[C@@]4(O)[C@@H](C2)N(CC2CC2)CC[C@]314 | 1.2 | – | 0.00415 | 1.8 | 14.4 | 0.0035 | 0.00624 | 75 | 2 | 150 | 7.52 | – | – | – | – | – | – | – | – | – |
